Measured values reported in ChEMBL document CHEMBL1828623, “Overcoming hERG activity in the discovery of a series of 4-azetidinyl-1-aryl-cyclohexanes as CCR2 antagonists” (Bioorg Med Chem Lett, 2011).

Assays:
[1] = target: C-C chemokine receptor type 2 (Homo sapiens, UniProt P41597); assay: Displacement of [125I]-MCP1 from CCR2 in human THP1 cells after 2 hrs by microplate scintillation and luminescence counting; format: cell-based, THP-1
Method in brief: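 They were incubated with 0.5 nM ¹²⁵I-MCP-1 and varying test compound concentrations for 2 h at 30 °C. Cold MCP-1 defined nonspecific binding. Buffer-only blanks were subtracted and values compared with vehicle.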

[2] = target: Voltage-gated inwardly rectifying potassium channel KCNH2 (Homo sapiens, UniProt Q12809); assay: Displacement of [3H]astemizole from human ERG expressed in HEK293 cells after 1 hr
Sequence of Voltage-gated inwardly rectifying potassium channel KCNH2 (Q12809 whole entry): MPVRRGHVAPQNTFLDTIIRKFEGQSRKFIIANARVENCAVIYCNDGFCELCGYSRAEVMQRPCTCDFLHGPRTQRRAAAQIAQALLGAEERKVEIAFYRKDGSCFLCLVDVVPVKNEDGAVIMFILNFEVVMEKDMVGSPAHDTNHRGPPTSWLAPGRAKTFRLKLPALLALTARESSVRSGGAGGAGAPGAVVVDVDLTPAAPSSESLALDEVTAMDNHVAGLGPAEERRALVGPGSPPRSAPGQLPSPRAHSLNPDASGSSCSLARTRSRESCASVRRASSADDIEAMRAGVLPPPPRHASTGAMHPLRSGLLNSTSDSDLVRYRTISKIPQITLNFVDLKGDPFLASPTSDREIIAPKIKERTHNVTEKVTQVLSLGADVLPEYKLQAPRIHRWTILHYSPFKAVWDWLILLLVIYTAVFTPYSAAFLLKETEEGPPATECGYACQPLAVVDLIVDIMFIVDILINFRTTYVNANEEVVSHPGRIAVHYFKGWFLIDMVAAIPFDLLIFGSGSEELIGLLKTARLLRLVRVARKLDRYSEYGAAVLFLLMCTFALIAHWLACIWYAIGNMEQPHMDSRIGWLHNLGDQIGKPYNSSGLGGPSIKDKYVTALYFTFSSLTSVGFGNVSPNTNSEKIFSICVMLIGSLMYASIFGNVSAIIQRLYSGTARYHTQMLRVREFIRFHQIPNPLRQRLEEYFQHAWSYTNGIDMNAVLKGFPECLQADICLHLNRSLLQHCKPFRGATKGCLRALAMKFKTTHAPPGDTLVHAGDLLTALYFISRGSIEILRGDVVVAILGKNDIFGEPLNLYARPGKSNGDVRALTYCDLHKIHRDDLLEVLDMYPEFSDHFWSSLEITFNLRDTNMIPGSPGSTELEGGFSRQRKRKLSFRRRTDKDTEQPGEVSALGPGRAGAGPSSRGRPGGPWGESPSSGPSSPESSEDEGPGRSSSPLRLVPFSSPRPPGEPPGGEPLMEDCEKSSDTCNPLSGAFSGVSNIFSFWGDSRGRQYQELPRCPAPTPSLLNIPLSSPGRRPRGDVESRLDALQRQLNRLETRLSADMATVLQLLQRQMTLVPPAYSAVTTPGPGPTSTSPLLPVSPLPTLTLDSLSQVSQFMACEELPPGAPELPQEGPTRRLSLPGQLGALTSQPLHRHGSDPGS

Sequence of C-C chemokine receptor type 2 (P41597 whole entry): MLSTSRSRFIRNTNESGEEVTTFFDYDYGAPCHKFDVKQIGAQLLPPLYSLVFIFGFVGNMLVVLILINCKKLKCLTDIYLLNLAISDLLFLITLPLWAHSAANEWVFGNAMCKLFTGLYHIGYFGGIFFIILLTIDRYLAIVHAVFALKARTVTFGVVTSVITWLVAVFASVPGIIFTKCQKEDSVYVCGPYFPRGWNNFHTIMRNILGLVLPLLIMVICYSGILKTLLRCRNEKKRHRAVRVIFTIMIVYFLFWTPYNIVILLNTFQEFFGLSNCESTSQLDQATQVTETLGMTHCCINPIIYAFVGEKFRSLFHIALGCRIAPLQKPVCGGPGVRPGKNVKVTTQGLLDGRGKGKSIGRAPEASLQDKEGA

Row | SMILES | IC50 [1] | IC50 [2]
1 | N#Cc1cccc([C@]2(O)CC[C@@H](N3CC(NC(=O)CNC(=O)c4cccc(C(F)(F)F)c4)C3)CC2)c1 | 410 nM | 
2 | O=C(CNC(=O)c1cccc(C(F)(F)F)c1)NC1CN(C2CCC(c3c[nH]c4ccccc34)CC2)C1 (mixture of isomers) | < 1000 nM | 2400 nM
3 | O=C(CNC(=O)c1cccc(C(F)(F)F)c1)NC1CN([C@H]2CC[C@H](c3cccnc3)CC2)C1 | 45 nM | 
4 | O=C(CNC(=O)c1ccc(C(F)(F)F)cc1)NC1CN([C@H]2CC[C@H](c3ccc4c(c3)OCO4)CC2)C1 | 1200 nM | 1500 nM
5 | O=C(CNC(=O)c1cccc(C(F)(F)F)c1)NC1CN(C2CCN(c3ccc4c(c3)OCO4)CC2)C1 | > 25000 nM | 
6 | O=C(CNC(=O)c1cccc(C(F)(F)F)c1)NC1CN([C@H]2CC[C@H](c3ccccc3)CC2)C1 | 35 nM | 
7 | O=C(CNC(=O)c1cccc(C(F)(F)F)c1)NC1CN([C@H]2CC[C@H](c3ccncc3O)CC2)C1 | 52 nM | 
8 | N#C[C@]1(c2ccccc2)CC[C@H](N2CC(NC(=O)CNC(=O)c3cccc(C(F)(F)F)c3)C2)CC1 | > 25000 nM | 
9 | O=C(CNC(=O)c1cccc(C(F)(F)F)c1)NC1CN([C@H]2CC[C@H](c3ccc(N4CCCC4)cc3)CC2)C1 | 61 nM | 
10 | O=C(CNC(=O)c1cccc(C(F)(F)F)c1)NC1CN([C@H]2CC[C@H](c3ccc4c(c3)OCO4)CC2)C1 | 1800 nM | 
11 | N[C@]1(c2ccccc2)CC[C@H](N2CC(NC(=O)CNC(=O)c3cccc(C(F)(F)F)c3)C2)CC1 | 240 nM | 
12 | O=C(CNC(=O)c1cccc(C(F)(F)F)c1)NC1CN([C@H]2CC[C@H](c3ccc(C(=O)O)cc3)CC2)C1 | 70 nM | 
13 | Nc1ccc([C@H]2CC[C@H](N3CC(NC(=O)CNC(=O)c4cccc(C(F)(F)F)c4)C3)CC2)nc1 | 85 nM | 
14 | O=C(CNC(=O)c1cccc(C(F)(F)F)c1)NC1CN(C2CC=C(c3ccc4c(c3)OCO4)CC2)C1 (stereo not drawn) | 1000 nM | 
15 | O=C(CNC(=O)c1ccccc1)NC1CN([C@H]2CC[C@H](c3ccc4c(c3)OCO4)CC2)C1 | 390 nM | 
16 | Cc1cccc(C)c1[C@]1(O)CC[C@@H](N2CC(NC(=O)CNC(=O)c3cccc(C(F)(F)F)c3)C2)CC1 | > 25000 nM | 
17 | O=C(CNC(=O)c1cccc(C(F)(F)F)c1)NC1CN([C@H]2CC[C@](O)(c3cccnc3)CC2)C1 | 190 nM | 
18 | O=C(CNC(=O)c1cccc(C(F)(F)F)c1)NC1CN([C@H]2CC[C@](CO)(c3ccccc3)CC2)C1 | > 25000 nM | 
19 | O=C(CNC(=O)c1cccc(C(F)(F)F)c1)NC1CN([C@H]2CC[C@](C(=O)O)(c3ccccc3)CC2)C1 | > 25000 nM | 
20 | O=C(CNC(=O)c1cccc(C(F)(F)F)c1)NC1CN([C@H]2CC[C@](O)(c3ccc(F)cc3)CC2)C1 | 210 nM | 

The next lines start with results.

Row | IC50 [1] | SMILES | IC50 [2]
21 | 25 nM | COc1cc([C@H]2CC[C@H](N3CC(NC(=O)CNC(=O)c4cccc(C(F)(F)F)c4)C3)CC2)ccn1 | 
22 | 20 nM | COc1ccc([C@]2(O)CC[C@@H](N3CC(NC(=O)CNC(=O)c4cccc(C(F)(F)F)c4)C3)CC2)cc1 | 
23 | 32 nM | COc1cnccc1[C@H]1CC[C@H](N2CC(NC(=O)CNC(=O)c3cccc(C(F)(F)F)c3)C2)CC1 | 
24 | 5 nM | O=C(CNC(=O)c1cccc(C(F)(F)F)c1)NC1CN([C@H]2CC[C@@H](c3ccc4c(c3)OCO4)CC2)C1 | 
25 | 25 nM | O=C(CNC(=O)c1cccc(C(F)(F)F)c1)NC1CN([C@H]2CC[C@](O)(c3ccc4c(c3)OCC4)CC2)C1 | 
26 | 13 nM | O=C(CNC(=O)c1cccc(C(F)(F)F)c1)NC1CN([C@H]2CC[C@H](c3ccc(O)cn3)CC2)C1 | 
27 | 22 nM | O=C(CNC(=O)c1cccc(C(F)(F)F)c1)NC1CN([C@H]2CC[C@](O)(c3ccc4c(c3)OCO4)CC2)C1 | 
28 | 7 nM | COc1ccc([C@H]2CC[C@H](N3CC(NC(=O)CNC(=O)c4cccc(C(F)(F)F)c4)C3)CC2)cn1 | 
29 | 21 nM | O=C(CNC(=O)c1cccc(C(F)(F)F)c1)NC1CN([C@H]2CC[C@H](c3ccc(O)cc3)CC2)C1 | 
30 | 27 nM | O=C(CNC(=O)c1cccc(C(F)(F)F)c1)NC1CN([C@H]2CC[C@H](c3ccc4[nH]cnc4c3)CC2)C1 | 
31 | 10 nM | COc1ccc([C@H]2CC[C@H](N3CC(NC(=O)CNC(=O)c4cccc(C(F)(F)F)c4)C3)CC2)cc1 | 
